Assay outcomes as filed in PubChem BioAssay.
AF4-AF9 inh = blocks AF4 peptide binding to human AF9. P42568. AlphaScreen, biotin-AF4 peptide binding to FLAG-AF9. inhibition, % at 10 µM. 0.47% of 350,000 active;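 active means every replicate reaching a set inhibition limit, whatever the replicate mean, cut at about 25% in these data; inconclusive means mean inhibition reaches that limit but some replicates miss it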
S100A4 inh HTS = inhibitors of human S100A4 binding to myosin IIA peptide; inhibition, % at 10.7 µM; 0.14% of 360,000 active; P26447; S100A4/TAMRA-MyoIIA peptide fluorescence polarization;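 active means mean inhibition of at least 70% across replicates, with every replicate also reaching that level; inconclusive means mean inhibition reaches 70% but some replicates fall short; inactive means mean inhibition below 70%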
Target sequence (P26447 whole entry, looked up): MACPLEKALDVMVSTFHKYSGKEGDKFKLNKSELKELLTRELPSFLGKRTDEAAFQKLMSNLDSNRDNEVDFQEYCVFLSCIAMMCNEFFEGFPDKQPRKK
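Material: S100A4 monomer protein | Medium: HEPES pH 7.2 with CaCl2, KCl, NaCl, DTT, Triton | Reagent: Labelled myosin peptide probe, 5 nM | Doses: One dose per compound | Times: 5 min incubation before reading | Benchmarks: Neutral control DMSO, positive control TFP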
SIRT5 block = sirtuin-5 (human) deacylase inhibition; Q9NXA8; Purified SirT5, succinyl-peptide AMC, trypsin-coupled fluorescence; inhibition, % at 15 µM; 1.1% of 330,000 active; AID 652115; in the data active means inhibition above about 15%; inconclusive means no clear call, values can overlap the other calls
Target sequence (Q9NXA8 whole entry, looked up): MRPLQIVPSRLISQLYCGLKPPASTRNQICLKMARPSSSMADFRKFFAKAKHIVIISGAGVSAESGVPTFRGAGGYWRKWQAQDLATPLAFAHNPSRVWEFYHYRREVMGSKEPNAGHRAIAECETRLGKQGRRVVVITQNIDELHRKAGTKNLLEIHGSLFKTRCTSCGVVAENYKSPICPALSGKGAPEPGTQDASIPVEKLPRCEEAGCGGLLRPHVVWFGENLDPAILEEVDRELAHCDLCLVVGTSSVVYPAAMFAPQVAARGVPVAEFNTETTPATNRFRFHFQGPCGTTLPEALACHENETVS
DENV2 CPE = inhibitors of DENV2 cytopathic effect; CPE inhibition, % at 9.99 µM; 1.7% of 350,000 active; DENV2-infected cells, cytopathic effect rescue, plate reader; in the data active means CPE inhibition above about 20%, passing the limit was not always enough; inconclusive means no clear call, values can overlap the other calls; tested in BHK-21 cells
CaV13 ICDI inh = Primary screen for inhibitors of IQ motif and Ca2+-dependent inactivation inhibitor domain binding in CACNA1D, Förster resonance energy transfer in living cells, …. HEK cells, CFP/YFP FRET ICDI-IQ, plate reader, 10 min; percent FRET-ratio fall versus neutral wells. inhibition, % at 12.3 µM. 0.098% of 340,000 active. AID 743397;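 active means mean replicate inhibition of at least 30% and at least 1% of replicates passing that level; inconclusive means only one of the two criteria is met; inactive means neither criterion is met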
Large screens that a line does not name were inactive. In the library only some 2.7% were active in any assay of this set; here they are far more common.

C[C@@H]1CN([C@@H](C)CO)C(=O)c2cc(C#CC3CCCC3)cnc2O[C@H]1CN(C)C(=O)C1CCCCC1	none (no result: CaV13 ICDI inh)
C[C@H]1CN([C@@H](C)CO)C(=O)Cc2cc(NC(=O)Nc3ccc(F)cc3)ccc2O[C@H]1CN(C)S(=O)(=O)c1ccc(Cl)cc1	DENV2 CPE 43.3 (no result: CaV13 ICDI inh)
COc1cc2c(cc1N)-c1ccc(N)cc1C2=O	AF4-AF9 inh 35.1 (no result: SIRT5 block)
Cc1cccc(NC(=O)N2CCCC(CNC(=O)c3ccccc3Cl)C2)c1C (configuration not stated)	SIRT5 block 31
CCOC(=O)/C(C#N)=C1/C(=O)N(Cc2ccccc2)c2ccccc21	SIRT5 block 21
CCO[C@H]1OC(C(=O)O)=C[C@@H](C)[C@@H]1CCCO	none
C[C@H](O)C#Cc1ccc([C@H]2[C@@H](CO)N3CCCCN(CC4CC4)C[C@H]23)cc1	DENV2 CPE 22.5 (no result: CaV13 ICDI inh)
CCOC(=O)C1(Cc2ccccc2)CCCN(C(=O)C=C(C)C)C1 (configuration not stated)	none
O=C(O)CCCC[C@@H]1SC[C@@H]2NC(=O)N[C@@H]21	AF4-AF9 inh 97 (no result: CaV13 ICDI inh)
O=C(Nc1nnc([C@H]2C[C@H](O)[C@@H](CO)O2)s1)c1ccccc1F	DENV2 CPE 29
O=C(c1ccc2c(c1)OCO2)N1CC2(C1)[C@H](c1ccccc1)[C@@H](CO)N2C(=O)C1CCC1	DENV2 CPE 44 (no result: CaV13 ICDI inh)
O=C(Cc1csc(-c2ccccc2)n1)NCc1ccccc1F	CaV13 ICDI inh 38.1
CC(C)C#Cc1ccc([C@@H]2[C@H](CO)N3C(=O)CN(C(=O)NC4CCCC4)C[C@@H]23)cc1	SIRT5 block 25.2 (no result: CaV13 ICDI inh)
CC=Cc1ccc2n(c1=O)C[C@H]1[C@H](CO)[C@@H](C(=O)N(C)C)[C@@H]2N1CC1CC1 (mixture of isomers)	none (no result: CaV13 ICDI inh)
COC(=O)c1c(CC[C@@H](CO)NC(=O)N[C@H](Cn2cc(-c3cncn3C)nn2)C(C)C)oc(C(C)=O)c1C(=O)OC	none (no result: CaV13 ICDI inh)
C#CCNC(=O)C[C@H]1C[C@@]2(C(=O)OC)C(=C[C@H](C(C)(C)C)O[C@@H]2C)N(CCC2=CCCCC2)C1=O	none (no result: SIRT5 block)
O=C(NC1CCCC1)N1CCCCN2[C@H](CO)[C@H](c3ccc(-c4cncnc4)cc3)[C@H]2C1	none (no result: CaV13 ICDI inh)
O=C(c1cccs1)c1coc2ccc(O)c(CN3CCOCC3)c12	SIRT5 block 29.1 (no result: AF4-AF9 inh, DENV2 CPE)
O=c1[nH]c(=S)[nH]c2c1C(c1ccc(Cl)c(Cl)c1)OC(CCc1ccccc1)C2 (configuration not stated)	none
CCC(Sc1nc2ncnc(N)c2[nH]1)C(=O)O (configuration not stated)	SIRT5 block 17
CO[C@@H]1CN(C)C(=O)c2cc(NS(=O)(=O)c3ccccc3)ccc2OC[C@@H](C)N(Cc2nccs2)C[C@@H]1C	none (no result: CaV13 ICDI inh)
C[C@@H]1CN([C@@H](C)CO)C(=O)c2cc(NC(=O)Nc3ccc(F)cc3)ccc2O[C@@H](C)CCCCO[C@@H]1CN(C)C(=O)C1CCCCC1	none (no result: CaV13 ICDI inh)
COc1ccc2c3c(n(C)c2c1)[C@@H](CO)NCC31CCN(S(=O)(=O)c2cccc(C)c2)CC1	AF4-AF9 inh 27.4, DENV2 CPE 38.6 (no result: CaV13 ICDI inh)
O=C(C[C@@H]1CC[C@H](NC(=O)CCN2CCCCC2)[C@H](CO)O1)NCc1ccc(Cl)c(Cl)c1	DENV2 CPE inconclusive (no result: CaV13 ICDI inh)
COc1ccc2c3c([nH]c2c1)[C@H](CO)N(C(=O)Nc1ccc(F)cc1)CC31CCN(C(=O)Nc2ccc3c(c2)OCO3)CC1	DENV2 CPE 61.4 (no result: CaV13 ICDI inh)
COc1ccc(NC(=O)N2CC(=O)N3[C@H](C2)[C@H](c2ccc(C#CCC4CCCC4)cc2)[C@@H]3CO)cc1	SIRT5 block 15.1 (no result: CaV13 ICDI inh)
CC(=O)NC[C@@H]1[C@@H](c2ccc(-c3ccccc3F)cc2)[C@H](CO)N1C(=O)C1CC1	none (no result: CaV13 ICDI inh)
C[C@H](CO)N1C[C@H](C)[C@@H](CN(C)C(=O)Nc2ccc3c(c2)OCO3)Oc2ccc(N(C)C)cc2C1=O	none (no result: CaV13 ICDI inh)
CCCN1C[C@@H](C)[C@H](OC)CN(C)C(=O)c2cc(NC(=O)C3CCOCC3)ccc2OC[C@@H]1C	none (no result: CaV13 ICDI inh)
CCCN(CCC)Cc1c(C(=O)N/N=C/C(C)=C\c2ccccc2)nnn1-c1nonc1N	SIRT5 block 16
Fc1cccc(NCCc2c[nH]c3ccccc23)n1	none
COc1cc(OC)cc(C(=O)NCCCNC(=O)c2ccccn2)c1	none
Nc1ccn([C@H]2CS[C@@H](CO)O2)c(=O)n1	DENV2 CPE 27 (no result: AF4-AF9 inh, SIRT5 block, CaV13 ICDI inh)
Cc1noc(C)c1S(=O)(=O)Nc1ccc2c(c1)C(=O)N([C@H](C)CO)C[C@H](C)[C@@H](CN(C)C(=O)CCC(F)(F)F)OCCCC[C@@H](C)O2	none (no result: CaV13 ICDI inh)
Cc1ccc(S(=O)(=O)Nc2ccc3c(c2)C(=O)N([C@@H](C)CO)C[C@H](C)[C@H](CN(C)C(=O)CCC(F)(F)F)OCCCC[C@H](C)O3)cc1	SIRT5 block 17 (no result: CaV13 ICDI inh)
O=C(NCCN1C(=O)C2C3C=CC(C3)C2C1=O)Nc1cccnc1 (configuration not stated)	DENV2 CPE 29
